Screening results from PubChem BioAssay.
In the library only some 1.9% were active in any assay of this set; here they are far more common.
ROMK primary: ROMK potassium channel modulators, primary screen, cell-based, thallium flux, MLSMR library; Tet-inducible ROMK, thallium flux fluorescence; actives lie on both sides; B-score at 10 µM; hit rate 2% among 130,000; AID 1918, 2009;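 active = signal ratio slope over the read window, or its plate-corrected B-score, at least 3 SD from the plate mean, either direction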;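 also: B-score of the F/F0 ratio slope over 7 to 12 s after thallium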
Target sequence (P48048 whole entry, looked up): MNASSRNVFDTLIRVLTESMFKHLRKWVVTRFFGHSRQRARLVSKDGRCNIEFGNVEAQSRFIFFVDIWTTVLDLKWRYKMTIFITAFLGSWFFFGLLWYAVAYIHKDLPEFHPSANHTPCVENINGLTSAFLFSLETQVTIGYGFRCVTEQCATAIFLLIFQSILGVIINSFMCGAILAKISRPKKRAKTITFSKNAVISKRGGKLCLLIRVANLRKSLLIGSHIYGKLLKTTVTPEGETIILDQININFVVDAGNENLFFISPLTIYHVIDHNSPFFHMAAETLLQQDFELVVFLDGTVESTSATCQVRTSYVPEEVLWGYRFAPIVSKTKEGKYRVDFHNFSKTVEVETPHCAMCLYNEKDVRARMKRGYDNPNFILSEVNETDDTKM
b-catenin transl: modulators of beta-catenin nuclear translocation, primary screen, imaging, HeLa cells, immunofluorescence, high-content; nuclear translocation activity, % at 5 µM; hit rate 0.3% among 190,000;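 active = nuclear translocation activity above 50% at 5 µM, with a well cell count of 50 or more; inconclusive = wells under 50 cells across six images, flagged as toxic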;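 also: per-cell ratio of nuclear to cytoplasmic median beta-catenin stain intensity; plate controls were DMSO negative control for no effect and GSK-3 inhibitor IX positive control for full effect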
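Test system: human HeLa cell line; Doses: 5 µM primary, 0.02–20 µM confirmation; Incubation: 24 h compound exposure, 37°C; Detection: beta-catenin immunofluorescence imaging with DAPI; Read-out: beta-catenin nuclear/cytoplasmic ratio, % activation.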
MT stabilize HCS: microtubule stabilizers in HeLa cells, primary screen, imaging, high-content imaging | HeLa tubulin immunostaining HCS, 24 h; share of cells brighter than vehicle mean+2SD | % tubulin-high responders, % at 10 µM | hit rate 0.83% among 200,000;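 active = plate Z-score above 3 for both tubulin-high and condensed-nucleus cell shares, with cell loss under 80%, at 10 µM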;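 also: anti alpha tubulin signal scored within the nucleus-defined area of each cell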
ROMK retest: ROMK channel modulator hit retest, confirmation, cell-based, thallium flux, duplicate, resupplied hits; hit rate 54% among 3,000; fluorescence ratio; hits give low values; normalized thallium flux (F/F0 slope) at 10 µM; shares compounds with ROMK primary; AID 1917, 2009;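 active = Flux at 10 µM at least 3 SD below or above vehicle control mean in one or both replicates; inconclusive = no clear call, values can overlap the other calls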
* = called active by the depositor; ? = inconclusive; . = not tested or not shown.

SMILES	ROMK primary	b-catenin transl	MT stabilize HCS	ROMK retest
CCCn1c(=N)n(CC(O)COc2cccc(C)c2)c2ccccc21 (centres undefined)	-3.4*	.	3	0.051*
O=C(NC1=NCCS1)NC12CC3CC(CC(C3)C1)C2	.	-1	2	0.066*
CCC(C)(C)n1nnnc1C(c1cc2cc(OC)c(OC)cc2[nH]c1=O)N1CCc2ccccc21 (centres undefined)	.	0	4	.
CC1CCCCC1NC(=O)COC(=O)CNC(=O)c1cccc(F)c1 (centres undefined)	-2.1*	0	4	0.09
CC(=O)c1c(C)[nH]c(C(=O)OCc2ccccc2)c1C	2.1	2	1	.
Clc1cccc(CSc2nnc(-c3ccccn3)n2Cc2ccco2)c1	-0.73	0	6	.
C=CCOc1cccc(C(=O)N2CCCC(CNS(=O)(=O)c3cccs3)C2)c1 (centres undefined)	-0.014	0	3	.
Cc1cc(S(=O)(=O)N2CCN(C(=O)CCC(=O)N3CCOCC3)CC2)ccc1Br	.	-2	.	.
CCc1nnc(NC(=O)CCC(=O)NCCc2ccc(OC)c(OC)c2)s1	0.13	-1	2	.
CC(=O)c1ccc(NC(=O)C(C)OC(=O)COc2ccc(C#N)cc2)cc1 (centres undefined)	0.0081	-2	4	.
C/C(=N\NC(=S)Nc1ccccc1C)c1ccc(O)cc1	-0.0091	-1	3	.
C=CCn1c(SCC(=O)N2CCc3ccccc3C2)nnc1-c1ccncc1	-0.76	1	3	.
COc1ccc(-c2nn(-c3ccccc3)cc2C(=O)NC(=S)Nc2cc(Cl)ccc2Cl)cc1	.	0	.	.
O=[N+]([O-])c1cccc(/C=C/c2ccccn2)c1	.	1	.	.
COc1ccc(OC)c2c(C)cc(N3CCN(C(=O)c4ccc(C)cc4)CC3)nc12	-8.5*	0	1	0.085
COc1ccc2c(=O)c(Oc3ccc(C(=O)O)cc3)c(C(F)(F)F)oc2c1	0.38	-3	7	.
O=C(N/N=C/c1cccs1)c1cc(-c2ccncc2)nc2ccccc12	4.2*	61*	5	0.085
COc1ccc(/C=N/n2cncn2)cc1Cn1cc([N+](=O)[O-])cn1	.	-1	.	.
Cc1cc(C)c(NC(=O)c2ccc[n+](Cc3ccc([N+](=O)[O-])cc3)c2)c(C)c1	-2	-1	4	.
Cc1csc(NC(=O)CSc2nnc(NC(=O)COc3ccc(Cl)cc3)s2)n1	.	-1	2	.
Cc1ccc(C(=O)O)cc1N=Cc1cc(Br)cc(Br)c1O	5.1*	-4	2	0.11*
CCOC(=O)C1=C(O)c2ccccc2C(=O)/C1=C\c1ccc(CC)cc1	.	2	3	.
COCCOc1cc2ncnc(N3CCC(C(=O)O)CC3)c2cc1OCCOC	.	-1	.	.
CCCN1C(=O)/C(=C\C=C2/C=CN(CC)c3ccccc32)SC1=S	.	-1	3	.
NC(CCC(=O)O)C12CC3CC(CC(C3)C1)C2 (centres undefined)	2.5*	-1	4	?
SMILES	ROMK primary	b-catenin transl	MT stabilize HCS	ROMK retest
Cc1ccc(-n2nnnc2SCC(=O)Nc2sc(C)c(C)c2C#N)cc1C	.	0	4	0.073
CC1CCN(C(=O)CCc2ccc(Oc3cc([N+](=O)[O-])cc([N+](=O)[O-])c3)cc2)CC1	-2.1	0	2	.
CCNC(=O)COC(=O)c1cc(C)n(-c2ccccc2)c1C	0.86	-3	2	.
COCCNC(=S)Nc1ccc2[nH]c(=O)[nH]c2c1	1.8*	-3	2	0.072
COc1ccc(C(=O)Nc2cc(C(C)=O)c(/C=C/N(C)C)oc2=O)cc1	.	-1	1	0.037*
CCOc1ccc(-n2c(C)cc(/C=N/NC(=O)C(N)=O)c2C)cc1	0.55	0	3	.
CCOC(=O)c1cnc2ccc(OCC)cc2c1NCc1cccnc1	3.7*	1	3	0.089
COc1ccc(C)cc1NC(=O)CNC(C)C(=O)Nc1cc(Cl)ccc1Cl (centres undefined)	-0.033	-5	4	.
CN(c1ccc(C(=O)NC2CC2)cc1)S(=O)(=O)c1ccccc1	.	2	4	.
O=S(=O)(CC(CN1CCCCC1)N1CCCCC1)c1ccc2ccccc2c1 (centres undefined)	-5.8*	-4	3	0.059*
COC(=O)c1ccc(C(=O)OC)c(NC(=O)CSc2nc(-c3ccco3)cc(C(F)(F)F)n2)c1	1.5	.	3	.
COc1ccc(N(CC(=O)NCc2cccs2)S(=O)(=O)c2c(C)n[nH]c2C)cc1	.	-3	3	.
CC(C)(C)NC(=O)Cn1c(=O)c(=O)n(Cc2ccccc2)c2ccc(Cl)cc21	.	1	2	.
O=S(=O)(c1ccc2nc(SCc3ccc(Cl)cc3)[nH]c2c1)N1CCOCC1	-2	-3	2	.
CC(C)Cn1c(SCC(=O)NCc2ccc(Cl)cc2)nnc1-c1cccc(S(=O)(=O)N2CCOCC2)c1	-0.49	-2	2	.
CC(C)(C)c1cnnn1-c1ccc(C=O)cc1	-0.74	4	4	.
COc1ccc(NC(=O)Cn2cnc3sc(C)c(S(=O)(=O)N4CCN(C)CC4)c3c2=O)cc1OC	-0.013	-1	3	.
CC(C)CN=C(NS(=O)(=O)c1ccccc1)C(Cl)(Cl)Cl	.	52*	6	0.05*
